Source: ChEMBL document CHEMBL1129039 (J Med Chem, 1996)
Active and inactive are the calls of the source. No cut-off for these calls is given here.

Legend:
[1] = In vitro stability was measured in porcine kidney tissue preparation; format: ADME, Sus scrofa; conditions: pig
Method in brief: (§1)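 Lung or kidney cortical membranes made by differential centrifugation and stored at -20 °C. Dilutions in PBS: porcine kidney 1:10, rat kidney 1:100, porcine lung 1:1. Compound at 1 mM in PBS, 10 μL, incubated with 90 μL diluted membranes for various times. Quenched with ethanol, centrifuged.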

[2] = In vitro stability was measured in porcine lung tissue preparation; format: ADME, Sus scrofa; conditions: pig; method in brief: as §1
[3] = In vitro stability was measured in human plasma tissue preparation; format: ADME
B2 bradykinin receptor [4] = molecular target: T1, B2 bradykinin receptor (Rattus norvegicus, UniProt P25023); test: In vitro Bradykinin receptor B2 antagonist activity by using rat uterus functional assay; format: tissue-based; conditions: read-out: pA2 (converted)
T1 sequence (P25023 whole entry): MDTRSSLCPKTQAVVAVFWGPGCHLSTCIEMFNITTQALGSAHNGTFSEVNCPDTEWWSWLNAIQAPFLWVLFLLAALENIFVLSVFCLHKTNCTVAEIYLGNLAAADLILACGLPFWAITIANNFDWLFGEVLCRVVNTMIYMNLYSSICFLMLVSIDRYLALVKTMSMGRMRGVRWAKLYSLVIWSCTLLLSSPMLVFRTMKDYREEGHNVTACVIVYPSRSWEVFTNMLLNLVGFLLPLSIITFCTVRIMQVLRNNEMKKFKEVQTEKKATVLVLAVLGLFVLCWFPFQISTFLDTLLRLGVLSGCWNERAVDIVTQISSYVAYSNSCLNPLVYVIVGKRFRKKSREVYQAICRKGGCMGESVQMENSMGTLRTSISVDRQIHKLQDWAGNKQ
Method in brief: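 Uterine horns from female Sprague-Dawley rats primed with stilbesterol (100 μg/kg) 18 h earlier. Tissue held at 1 g tension in De Jalon's solution, 31 °C, aerated. Potency by Arunlakshana-Schild analysis.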

[5] = In vitro stability was measured in rat kidney tissue preparation; format: ADME; method in brief: as §1
[6] = Binding affinity towards bradykinin receptor using [3H]BK as radioligand in guinea pig ileum; format: tissue-based, Cavia porcellus
Method in brief: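 Ileal membranes from Duncan-Hartley guinea pigs, 0.2 mg/mL, room temperature in 25 mM TES pH 6.8 with 1,10-phenanthroline, DTT, captopril, bacitracin, thiorphan, 0.1% BSA. […] Filtered on PEI-pretreated GF/B, washed with cold Tris pH 7.5/NaCl/BSA, scintillation counted. Mean ± SD, n = 4.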

B2 bradykinin receptor [7] = molecular target: T2, B2 bradykinin receptor (Homo sapiens, UniProt P30411); test: Binding affinity towards Bradykinin receptor B2 in human S34 clone cells; format: cell-based
T2 sequence (P30411 whole entry): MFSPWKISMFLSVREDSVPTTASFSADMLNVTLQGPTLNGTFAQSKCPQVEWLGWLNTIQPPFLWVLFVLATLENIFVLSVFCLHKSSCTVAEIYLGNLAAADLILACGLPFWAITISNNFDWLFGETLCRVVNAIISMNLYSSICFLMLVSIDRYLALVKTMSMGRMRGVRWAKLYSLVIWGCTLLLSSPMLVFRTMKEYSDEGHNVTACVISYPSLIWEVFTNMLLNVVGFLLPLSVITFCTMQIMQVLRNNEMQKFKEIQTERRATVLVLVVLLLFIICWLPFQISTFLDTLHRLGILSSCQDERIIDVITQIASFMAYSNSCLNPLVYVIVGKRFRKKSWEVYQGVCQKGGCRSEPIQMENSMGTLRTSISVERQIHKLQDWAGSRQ

[8] = molecular target: B1 bradykinin receptor (Oryctolagus cuniculus); test: In vitro Bradykinin receptor B1 antagonist activity in functional tissue within rabbit aorta
Oryctolagus cuniculus [9] = test: Effective dose for bradykinin B1 activity after administration (1 ug/kg/min) in rabbit; format: functional
Oryctolagus cuniculus [10] = test: Effective dose for bradykinin B1 activity after administration (10 ug/kg/min) in rabbit; format: functional
Oryctolagus cuniculus [11] = test: Effective dose for bradykinin B1 activity after administration (3 ug/kg/min) in rabbit; format: functional
Oryctolagus cuniculus [12] = test: Effective dose for bradykinin B2 activity after administration (0.01 ug/kg/min) in rabbit; format: functional
Oryctolagus cuniculus [13] = test: Effective dose for bradykinin B2 activity after administration (0.03 ug/kg/min) in rabbit; format: functional
Oryctolagus cuniculus [14] = test: Effective dose for bradykinin B2 activity after administration (0.1 ug/kg/min) in rabbit; format: functional
Rattus norvegicus [15] = test: Percent inhibition after subcutaneously administration compound at 3H in rat; expressed as percent inhibition; format: functional
Oryctolagus cuniculus [16] = test: Percent inhibition after intravenously administration compound at 60 min in rabbit; expressed as percent inhibition; format: functional
Oryctolagus cuniculus [17] = test: Selectivity was determined as response after administration (0.1 ug/mg/kg) to that of preantagonist response in rabbit; B2 block only; format: functional, organism-based
Rattus norvegicus [18] = organism: Rattus norvegicus; test: Percent recovery was evaluated in rat; format: functional, organism-based
Method in brief: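 Same rat uterus preparation. […] Its pD2 is compared with the initial control pD2. The difference against concurrent control gives percentage recovery of agonist response.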

## NC(N)=NCCC[C@@H](N)C(=O)N[C@@H](CCCN=C(N)N)C(=O)N1CCC[C@H]1C(=O)N1C[C@H](O)C[C@H]1C(=O)NCC(=O)N[C@@H](Cc1cccs1)C(=O)N[C@@H](CO)C(=O)N1Cc2ccccc2C[C@@H]1C(=O)N1[C@H](C(=O)N[C@@H](CCCN=C(N)N)C(=O)O)C[C@@H]2CCCC[C@@H]21 [ICATIBANT]
[1]
  half-life: > 6 h
[2]
  half-life: > 6 h
[3]
  half-life: > 6 h
B2 bradykinin receptor [4]
  Kb: 0.316 nM
[5]
  half-life: > 6 h

## NC(N)=NCCCC(N)C(=O)NC(CCCN=C(N)N)C(=O)N1CCC[C@H]1C(=O)N1C[C@H](O)C[C@H]1C(=O)NCC(=O)N[C@@H](Cc1cccs1)C(=O)N[C@@H](CO)C(=O)N1Cc2ccccc2C[C@@H]1C(=O)N(CC(=O)NC(CCCN=C(N)N)C(=O)O)C1CCCCC1 (stereo in doubt) [listing 1 of 3 here]
[1]
  half-life: > 6 h
[2]
  half-life: > 6 h
[3]
  half-life: > 6 h
B2 bradykinin receptor [4]
  Kb: 0.49 nM
[6]
  Log Ki: -10.11
B2 bradykinin receptor [7]
  Ki: 0.24 nM
[5]
  half-life: > 6 h
[8]
  IC50: > 10000 nM

## NC(N)=NCCCC(N)C(=O)NC(CCCN=C(N)N)C(=O)N1CCC[C@H]1C(=O)N1C[C@H](O)C[C@H]1C(=O)NCC(=O)N[C@@H](Cc1cccs1)C(=O)N[C@@H](CO)C(=O)N1Cc2ccccc2C[C@@H]1C(=O)N(CC(=O)NC(CCCN=C(N)N)C(=O)O)C1CCCCC1 (stereo in doubt) [listing 2 of 3 here]
Oryctolagus cuniculus [9]
  ED50: 2.9 µg/mg/kg
Oryctolagus cuniculus [10]
  ED50: 2.9 µg/mg/kg
Oryctolagus cuniculus [11]
  ED50: 2.9 µg/mg/kg
Oryctolagus cuniculus [12]
  ED50: 0.051 µg/mg/kg
Oryctolagus cuniculus [13]
  ED50: 0.051 µg/mg/kg
Oryctolagus cuniculus [14]
  ED50: 0.051 µg/mg/kg
Rattus norvegicus [15]
  Inhibition: 100%
Oryctolagus cuniculus [16]
  Inhibition: 100%

## NC(N)=NCCCC(N)C(=O)NC(CCCN=C(N)N)C(=O)N1CCC[C@H]1C(=O)N1C[C@H](O)C[C@H]1C(=O)NCC(=O)N[C@@H](Cc1cccs1)C(=O)N[C@@H](CO)C(=O)N1Cc2ccccc2C[C@@H]1C(=O)N(CC(=O)NC(CCCN=C(N)N)C(=O)O)C1CCCCC1 (stereo in doubt) [listing 3 of 3 here]
Oryctolagus cuniculus [17]
  Selectivity: inactive
Rattus norvegicus [18]
  Recovery: 73%
